# Screens from PubChem BioAssay.
# Rows were chosen to be rich in hits. Some 1.5% of all compounds tested hit in one or more screens of this group.
# Tb MetRS inh = Trypanosoma brucei MetRS inhibition; 0.4% of 360,000 active; inhibition, % at 11.9 µM; purified T. brucei MetRS, ATP depletion, Kinase-Glo luminescence; AID 624268;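 active means inhibition above a per-plate cutoff of the control wells' mean inhibition plus 3 SD, cut at about 5.5% in these data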;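 further: 0% = DMSO wells median and 100% = median of wells with control inhibitor compound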
#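 Material – parasite MetRS enzyme · Medium – HEPES-MgCl2-KCl buffer plus DTT, spermine, BSA, pyrophosphatase · Reagent – ATP, methionine and E. coli bulk tRNA substrates · Times – 15 min enzyme-compound preincubation, 2 h reaction, 10 min detection, 25 °C · Measured by – luminescence of leftover ATP · Evaluation – percent inhibition relative to median high and low control wells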
# H9c2 protect = modulators protecting cardiomyocytes from myocardial damage | H9c2 cardiomyocytes, H2O2 injury protection, ATPLite, 2 h | protection from H2O2 cell death, % at 20 µM | 0.63% of 360,000 active | AID 588492;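 active means compounds giving at least 50% protection of heart cells from peroxide-induced death in the single-dose screen, raw or plate-pattern-corrected value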;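 further: 0% = DMSO wells with peroxide and 100% = DMSO wells without peroxide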
# Rin1 Abl inh = inhibitors of human Rin1-Abl protein interaction. P00519+Q13671. TR-FRET Rin1/Abl binding, biochemical. inhibition, % at 7.35 µM. 0.4% of 360,000 active. AID 588664; in the data active means inhibition above about 5%, passing the limit was not always enough
# PKA-R2B act = activators of human PKA-R2B complex. P22694+P31323. PKA-R2B holoenzyme dissociation, Cy5-IP20 fluorescence polarization; R2B truncated from residue 108, S112A mutant; 0% DMSO only, 100% 113 µM cGMP. activation, % at 11.4 µM. 0.079% of 340,000 active. AID 504700;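 active means activation above a cutoff set at the mean over all compounds plus 3 SD, cut at about 18% in these data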;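 further: higher means more holoenzyme dissociation and a rise in polarization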
# Target sequence (P31323 whole entry, looked up, other chains not shown, the tested form may be a part): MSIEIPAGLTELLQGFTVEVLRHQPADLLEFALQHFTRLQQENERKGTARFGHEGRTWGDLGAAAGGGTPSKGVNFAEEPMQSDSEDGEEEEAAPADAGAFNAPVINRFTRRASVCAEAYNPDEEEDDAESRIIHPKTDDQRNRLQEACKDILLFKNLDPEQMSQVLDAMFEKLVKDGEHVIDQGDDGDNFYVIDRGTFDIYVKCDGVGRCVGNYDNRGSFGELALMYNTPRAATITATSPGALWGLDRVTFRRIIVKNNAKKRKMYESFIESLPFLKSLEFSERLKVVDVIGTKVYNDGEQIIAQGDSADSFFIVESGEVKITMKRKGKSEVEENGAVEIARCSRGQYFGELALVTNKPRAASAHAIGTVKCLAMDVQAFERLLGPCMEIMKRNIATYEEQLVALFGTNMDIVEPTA
# PKA-R1A act = PKA-R1A complex activation; P00514+P68181; PKA-R1A dissociation, Cy5-IP20 fluorescence polarization; scaled: DMSO 0%, 113 µM cGMP 100%; activation, % at 11.4 µM; 0.083% of 340,000 active; AID 504707;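 active means percent activation above the mean of all tested compounds plus 3 SD, cut at about 19% in these data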;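 further: higher means more PKAc released from R1A so a rise in polarization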
# Rin1 Abl conf = confirmation of inhibitors of human Rin1-Abl interaction; TR-FRET Rin1-Abl binding, purified proteins; AID 602124; 49% of 1,300 active; shares compounds with Rin1 Abl inh; inhibition, % at 7.35 µM
# GFP quench-1 = quenches GFP fluorescence, counter-screen for Rin1-Abl inhibitors. inhibition, % at 6.75 µM. inhibitors/quenchers counterscreen. 8.5% of 1,300 active. shares compounds with Rin1 Abl inh. AID 602125;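 further: ABL1-eGFP fusion protein alone without its partner RIN1-SBP; 0% = protein with vehicle and 100% = wells lacking protein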
# GFP quench dose = quenches GFP in dose response, Rin1-Abl counter-screen | 230 tested, under 10 active | shares compounds with Rin1 Abl inh | GFP fluorescence interference/quenching counterscreen | IC50, µM | AID 602182; call rule not given here;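 further: ABL1-eGFP fusion protein alone without its RIN1 binding partner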
# GFP quench-2 = GFP quenching artifact for Rin1-Abl inhibitor hits | IC50, µM | AID 602397 | GFP fluorescence quenching counterscreen, biochemical | shares compounds with Rin1 Abl inh | 25 tested, under 10 active; call rule not given here
# * hit, by the source's call; / = not tested or not shown. Unless noted, no stated cut-off is given here; in the data, active means inhibition above about 6.5%; inactive means the rest.
SMILES,Tb MetRS inh,H9c2 protect,Rin1 Abl inh,PKA-R2B act,PKA-R1A act,Rin1 Abl conf,GFP quench-1,others
CC12CCC(=O)N1C(C(=O)N1CCN(S(=O)(=O)c3ccc(Br)cc3Cl)CC1)CS2 (stereo unspecified),0,-1,19*,6,-1,17*,2,GFP quench dose=>68
O=C(O)CCCC[C@@H]1SC[C@@H]2NC(=O)N[C@@H]21,1,-1,84*,-1,-1,93*,-1,GFP quench dose=>68
C=C(C)Cn1c(C(C)NC(=O)CCC)nc2ccccc21 (stereo unspecified),0,-4,8.6*,-13,-6,-1,0,
OC[C@@H]1CN(Cc2ccc(Cl)cc2)C[C@H](n2cnc3c(NC4CC4)ncnc32)O1,0,-6,17*,/,/,20*,-4,GFP quench dose=>68
O=C(NC1CCN(Cc2ccccc2)CC1)c1ccc2c(c1)[nH]c(=O)n2Cc1ccc(F)cc1,0,-5,10*,-8,-8,13*,0,
COc1ccc(C(=O)NCC(=O)NCC(=O)OCc2ccc(Cl)cc2)cc1,-2,-1,1,-14,-11,/,/,
CN(CCc1ccccc1)C(=O)c1ccc(NC(=O)Cc2ccc(NC(=O)C3CCN(C(=O)C4CCCC4)CC3)cc2)cc1,-2,-24,60*,10,2,68*,1,GFP quench dose=>67;GFP quench-2=>68
Cc1cc(C)n(-c2nc(Nc3ccccc3)nc(-n3nc(C)cc3C)n2)n1,-1,3,2,-1,3,/,/,
COc1cc(C(=O)Nc2ccc(Nc3ccccc3)cc2)cc(OC)c1OC,0,3,0,-6,-12,/,/,
CC1(C(=O)NCc2ccc(C(F)(F)F)cc2)CCN1Cc1cc2ccccc2o1 (stereo unspecified),0,-9,9.0*,/,/,-2,1,
Cc1cccn2c(CN(C)CCC3CCCCO3)c(C(=O)N3CCCCC3)nc12 (stereo unspecified),-1,2,2,-11,2,/,/,
O=C(Nc1ccc(Cl)cc1)NC1CCCCC1Cc1ccco1 (stereo unspecified),0,-20,0,3,-15,/,/,
O=C(NCc1cccs1)c1ccccc1,0,-1,-1,-13,-4,/,/,
CCOC(=O)c1ccc(NC(=O)CN(C)S(=O)(=O)c2ccc(OC)cc2)cc1,0,2,8.0*,2,-3,-2,-1,
Cc1ccc(Oc2ncccc2C(=O)NCC(=O)O)cc1,0,-3,4,-13,-2,/,/,
CCOC(=O)NC(=O)COC(=O)CCCc1nc2ccccc2s1,-2,2,5.4*,5,-3,-1,-2,
CCN(C(=O)Cn1ccc(C(F)(F)F)n1)c1c(N)n(Cc2ccccc2)c(=O)[nH]c1=O,0,7,0,0,7,/,/,
COC(=O)COc1cccc(NC(=O)c2ccccc2)c1,0,-8,1,-10,-3,/,/,
COc1cc(N)c2ncccc2c1Br,1,-5,13*,-12,-4,-3,2,
CCOC(=O)N1CCN(C(=O)Nc2ccc(NC(=O)N3CCN(C(=O)OCC)CC3)cc2)CC1,0,4,33*,2,-5,38*,-1,GFP quench dose=>68;GFP quench-2=>68
COc1cc(/C=N\NC(=O)CNC(=O)C2COc3ccccc3O2)ccc1O (stereo unspecified),0,0,-1,11,3,/,/,
